Tests used:
Conditions in all cases: stereoisomer not certain
OR10A7 (Homo sapiens) = molecular target: T1, OR10A7 (Homo sapiens) (UniProt Q8NGE5)
T1 sequence (whole entry): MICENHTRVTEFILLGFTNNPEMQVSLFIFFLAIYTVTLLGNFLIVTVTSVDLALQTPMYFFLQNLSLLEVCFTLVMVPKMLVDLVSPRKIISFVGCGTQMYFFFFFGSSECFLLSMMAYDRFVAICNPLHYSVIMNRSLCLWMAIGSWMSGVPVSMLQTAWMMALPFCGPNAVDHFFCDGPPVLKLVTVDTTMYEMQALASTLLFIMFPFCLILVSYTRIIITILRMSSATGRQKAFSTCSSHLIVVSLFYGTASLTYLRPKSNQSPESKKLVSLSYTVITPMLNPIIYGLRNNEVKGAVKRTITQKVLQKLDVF
In short: (§1)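 Each receptor–molecule pair is labelled responsive or non-responsive (inactive) according to whether the original authors judged the measured signal statistically different from baseline. The data were taken from the main text and supplementary material of published papers and checked for typos and inconsistencies. Assay methods differed by source, with transient luciferase assays in mammalian cell lines being common.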

O5AN1 = system: T2, O5AN1
T2 sequence (whole entry): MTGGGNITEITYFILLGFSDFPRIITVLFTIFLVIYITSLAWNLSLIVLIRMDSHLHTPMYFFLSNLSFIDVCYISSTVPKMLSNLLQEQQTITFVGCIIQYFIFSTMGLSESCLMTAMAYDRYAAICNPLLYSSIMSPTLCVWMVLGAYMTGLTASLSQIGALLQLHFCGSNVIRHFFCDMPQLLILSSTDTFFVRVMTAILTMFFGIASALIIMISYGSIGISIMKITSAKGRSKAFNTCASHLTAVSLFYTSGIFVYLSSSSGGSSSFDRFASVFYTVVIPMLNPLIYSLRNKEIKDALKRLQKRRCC
In short: as §1

OR10A2 (Homo sapiens) = molecular target: T3, OR10A2 (Homo sapiens) (UniProt Q9H208)
T3 sequence (whole entry): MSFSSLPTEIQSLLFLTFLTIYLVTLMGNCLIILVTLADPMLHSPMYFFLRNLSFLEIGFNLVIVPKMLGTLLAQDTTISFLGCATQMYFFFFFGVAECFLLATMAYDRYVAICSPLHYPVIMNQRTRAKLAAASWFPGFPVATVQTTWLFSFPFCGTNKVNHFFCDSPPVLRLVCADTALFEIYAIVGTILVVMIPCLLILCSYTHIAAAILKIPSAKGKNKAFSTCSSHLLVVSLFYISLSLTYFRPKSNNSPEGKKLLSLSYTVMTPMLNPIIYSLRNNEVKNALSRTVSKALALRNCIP
In short: as §1

OR10A4 (Homo sapiens) = molecular target: T4, OR10A4 (Homo sapiens) (UniProt Q9H209)
T4 sequence (whole entry): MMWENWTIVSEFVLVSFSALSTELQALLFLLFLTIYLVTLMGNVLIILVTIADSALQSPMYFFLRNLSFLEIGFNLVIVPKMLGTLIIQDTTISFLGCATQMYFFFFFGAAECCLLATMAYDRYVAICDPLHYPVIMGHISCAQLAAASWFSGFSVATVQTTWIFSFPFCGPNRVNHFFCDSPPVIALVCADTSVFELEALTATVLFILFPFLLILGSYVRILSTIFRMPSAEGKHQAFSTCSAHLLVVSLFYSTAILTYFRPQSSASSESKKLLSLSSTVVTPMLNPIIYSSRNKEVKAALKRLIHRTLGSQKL
In short: as §1

OR10A5 (Homo sapiens) = molecular target: T5, OR10A5 (Homo sapiens) (UniProt Q9H207)
T5 sequence (whole entry): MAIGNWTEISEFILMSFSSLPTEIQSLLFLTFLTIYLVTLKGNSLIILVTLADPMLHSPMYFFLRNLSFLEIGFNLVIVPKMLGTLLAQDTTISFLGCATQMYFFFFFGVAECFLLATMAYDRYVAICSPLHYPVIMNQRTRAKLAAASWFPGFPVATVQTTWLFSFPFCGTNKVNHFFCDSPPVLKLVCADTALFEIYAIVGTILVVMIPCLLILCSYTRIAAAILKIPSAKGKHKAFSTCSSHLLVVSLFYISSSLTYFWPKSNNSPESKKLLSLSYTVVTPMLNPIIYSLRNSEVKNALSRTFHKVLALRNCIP
In short: as §1

OR10A6 (Homo sapiens) = molecular target: T6, OR10A6 (Homo sapiens) (UniProt Q8NH74)
T6 sequence (whole entry): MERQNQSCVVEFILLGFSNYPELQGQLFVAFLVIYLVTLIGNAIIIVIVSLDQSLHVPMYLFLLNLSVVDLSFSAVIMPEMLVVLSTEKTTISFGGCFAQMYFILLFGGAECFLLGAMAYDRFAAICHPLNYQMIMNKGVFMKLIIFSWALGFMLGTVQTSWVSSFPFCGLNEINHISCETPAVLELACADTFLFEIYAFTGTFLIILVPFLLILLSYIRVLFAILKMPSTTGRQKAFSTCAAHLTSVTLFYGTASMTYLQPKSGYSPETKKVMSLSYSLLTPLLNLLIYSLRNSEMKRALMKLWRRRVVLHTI
In short: as §1

OR10AC1 (Homo sapiens) = OR10AC1 (Homo sapiens) (UniProt Q8NH08)
In short: as §1

OR10AD1 (Homo sapiens) = molecular target: T7, OR10AD1 (Homo sapiens) (UniProt Q8NGE0)
T7 sequence (whole entry): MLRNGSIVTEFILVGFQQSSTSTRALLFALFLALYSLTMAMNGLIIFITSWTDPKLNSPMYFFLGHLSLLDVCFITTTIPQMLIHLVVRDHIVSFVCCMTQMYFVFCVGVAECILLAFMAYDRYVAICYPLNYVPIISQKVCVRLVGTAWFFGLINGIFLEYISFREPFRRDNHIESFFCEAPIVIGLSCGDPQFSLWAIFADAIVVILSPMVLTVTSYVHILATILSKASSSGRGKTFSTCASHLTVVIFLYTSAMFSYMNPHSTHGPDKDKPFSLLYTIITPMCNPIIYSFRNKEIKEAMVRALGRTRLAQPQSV
In short: as §1

OR10AG1 (Homo sapiens) = molecular target: T8, OR10AG1 (Homo sapiens) (UniProt Q8NH19)
T8 sequence (whole entry): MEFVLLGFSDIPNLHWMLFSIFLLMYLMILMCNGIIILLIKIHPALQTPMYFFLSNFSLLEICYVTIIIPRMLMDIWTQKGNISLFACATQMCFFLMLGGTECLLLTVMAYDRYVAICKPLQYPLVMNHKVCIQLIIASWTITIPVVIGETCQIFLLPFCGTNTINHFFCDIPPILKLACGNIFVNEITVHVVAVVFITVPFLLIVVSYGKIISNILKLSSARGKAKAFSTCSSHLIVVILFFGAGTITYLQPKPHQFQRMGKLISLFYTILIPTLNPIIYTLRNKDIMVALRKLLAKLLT
In short: as §1

OR10C1 (Homo sapiens) = molecular target: T9, OR10C1 (Homo sapiens) (UniProt Q96KK4)
T9 sequence (whole entry): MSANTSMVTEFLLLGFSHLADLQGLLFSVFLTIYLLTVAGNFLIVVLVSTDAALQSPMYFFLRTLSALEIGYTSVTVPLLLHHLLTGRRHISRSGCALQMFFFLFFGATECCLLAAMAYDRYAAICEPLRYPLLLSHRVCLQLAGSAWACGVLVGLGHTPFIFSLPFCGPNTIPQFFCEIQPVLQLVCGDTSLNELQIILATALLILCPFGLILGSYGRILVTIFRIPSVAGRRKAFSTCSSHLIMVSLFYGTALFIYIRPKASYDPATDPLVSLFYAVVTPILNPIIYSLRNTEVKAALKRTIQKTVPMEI
In short: as §1

Measured: odorant receptor agonist call

OR10AC1 (Homo sapiens), sequence (Q8NH08 whole entry): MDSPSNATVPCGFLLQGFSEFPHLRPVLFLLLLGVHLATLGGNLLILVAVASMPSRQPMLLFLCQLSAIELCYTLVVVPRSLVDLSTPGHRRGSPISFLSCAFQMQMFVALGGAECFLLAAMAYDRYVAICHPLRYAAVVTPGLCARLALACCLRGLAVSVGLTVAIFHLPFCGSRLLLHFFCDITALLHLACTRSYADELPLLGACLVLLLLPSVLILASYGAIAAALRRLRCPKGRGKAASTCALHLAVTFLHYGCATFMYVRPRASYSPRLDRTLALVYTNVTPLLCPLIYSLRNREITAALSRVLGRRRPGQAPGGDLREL

CC1(C)CC(=O)CC(=O)C1
inactive: OR10A7 (Homo sapiens)

CC1CCCCCCCCCCCCC(=O)C1 (configuration not stated)
active: O5AN1
inactive: all other assays above

O=C1C=CCCCCCCCCCCCCO1
inactive: O5AN1

Source: the M2OR odorant receptor database
